PGC1a Ac signal = raises PGC1a acetylation signal in U2OS cells | 0.21% of 350,000 active | U2OS PGC1a acetylation AlphaScreen, overnight | activation, % at 15.6 µM | AID 651723;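 active = every replicate reaching activation of at least 50%, whatever the mean replicate activation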;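 also: hits raise the AlphaScreen acetylation signal above neutral controls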
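detection = AlphaScreen lysate read | assay system = U2OS cells expressing flag-PGC1a plus GCN5 | input = 7000 cells/well | dosing = one concentration | times = compound overnight at 37 °C, each detection step 1 h RT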
The depositor's hits bear a star. This is one part of a sample in which hits are shown more often than they occur.

SMILES	PGC1a Ac signal
O=C(Nc1cccc(Cl)c1)Nc1ccc2c(c1)OCO2	-58.8
Cc1cc(N2CCN(C)CC2)nc2ccc(NC(=S)N3CCN(c4cccc(Cl)c4)CC3)cc12	-47.6
CCCCSCCCNC(=O)c1cn(C)c2ccc(S(=O)(=O)N3CCCC3)cc2c1=O	-9.6
CCC(=O)N(C)C[C@@H]1Oc2ncc(-c3ccc(C(=O)N(C)C)cc3)cc2C(=O)N([C@H](C)CO)C[C@@H]1C	-58.8
N#CCSc1nnc(COc2ccc3ccccc3c2)o1	51.8*
NC(=O)c1oc2ccccc2c1NC(=O)C1CC(=O)N(c2ccccc2)C1 (configuration not stated)	-42.1
CC(C)(c1ccccc1)c1ccc(OCCCNCCO)cc1	87.7*
C[C@@H]1CN([C@H](C)CO)C(=O)CCCn2nncc2CO[C@H]1CN(C)C(=O)C1CC1	-50.9
CC(=O)N(c1cccc(C)c1)S(=O)(=O)c1ccc(Cl)cc1	-53.0
C=CC[C@@H](CC(=O)N[C@@H](CO)Cc1ccccc1)C(=O)N[C@@H](COC(=O)[C@@H](CC=C)CC(=O)OC(C)(C)C)Cc1c[nH]c2ccccc12	154.7*
CC(=O)c1ccc(NC(=O)CSCC(=O)Nc2ccc3ccccc3c2)cc1	-55.7
Nc1c(C(=O)c2ccccc2)sc2nsc(SCCN3CCCC3)c12	126.2*
O=C(O)CCC(NC(=S)Nc1ccccc1)C(=O)O (configuration not stated)	-73.1
CCn1c(SCC(N)=O)nnc1C(C)C	-43.9
COC(=O)c1ccc2[nH]c3cccc(/C(=C/c4ccccc4)c4ccccc4)c3c2c1	61.3*
O=[N+]([O-])c1ccc(Oc2ccc(F)cc2)c2ccncc12	-42.9
Cn1c(SCc2ccon2)nc2ccccc2c1=O	-48.8
CCOC(=O)C1(Cc2cccc(Cl)c2)CCCN(C(=O)c2cccnc2)C1 (configuration not stated)	-96.7
CCc1ccc(S(=O)(=O)/N=C2\C=C(Nc3ccc(O)cc3)C(=O)c3ccccc32)cc1	-63.4
CCOC(=O)C(=CNc1ccc(C)cc1C)C(=O)OCC	-41.5
CN(C)c1ccc(/C=N/N=C2/NC(=O)/C(=C/c3ccc([N+](=O)[O-])cc3)S2)cc1	80.6*
O=S(=O)(Nc1cccc(CCc2ccccn2)c1)c1ccc2ccccc2c1	-44.3
CCCNC(=O)N(C)C[C@H]1Oc2cc(C#CC(C)C)ccc2S(=O)(=O)N([C@@H](C)CO)C[C@H]1C	-51.4
CC(=O)c1coc2c1cc(O)c1ccccc12	62.7*
COC(=O)/C=C/c1cnc2ccccc2c1	-43.0
SMILES	PGC1a Ac signal
OC[C@@H]1[C@H](c2ccc(C#CC3CCCC3)cc2)[C@H]2CN(CCC(F)(F)F)CCCCN12	-80.5
Cc1nc(SCC(=O)OCc2ccccc2)c(C#N)c(-c2ccccc2)c1C(=O)Nc1ccccc1	56.9*
C=CCC1NS(=O)(=O)OC(CCc2ccccc2)C1O (configuration not stated)	103.8*
CC1=CC(=O)C=C(C)C1=NOS(=O)(=O)c1ccccc1	60.8*
O=C1C=C(c2cc3ccccc3s2)CCC1	58.2*
Cc1ccc(-c2cnc3c(c2)C(=O)N([C@H](C)CO)C[C@H](C)[C@@H](CN(C)C)O3)cc1	-49.8
Cc1noc(C)c1S(=O)(=O)Nc1ccc2c(c1)C(=O)N([C@@H](C)CO)C[C@@H](C)[C@@H](CN(C)CC1CCCCC1)OCCCC[C@@H](C)O2	-84.6
CCOC(=O)C(CC)(CC)C(=O)/C=C/c1ccc(Br)cc1	-56.7
CCOC(=O)C1CCCN(C(=O)CSc2ccc(Br)cc2)C1 (configuration not stated)	-78.1
CC(=O)c1c(COC(=O)c2ccccc2)nc2ccccc2[n+]1[O-]	-55.2
O=C(O)CSc1nnc(COc2cccc3ccccc23)o1	-42.2
COc1cc2[nH]c(=O)n(CCCC(=O)NCCc3ccccc3)c(=O)c2cc1OC	84.3*
S=c1sc2c(Cl)ncnc2n1-c1ccccc1	-64.0
COc1cccc(-c2ccc(C3[C@@H]4CN(Cc5cccc(F)c5)C[C@H]3N4)cc2)c1 (some centres not stated)	-97.5
CCOC(=O)NC(=O)CSc1nnnn1-c1ccc(C)cc1	-93.5
Cc1cccc(COc2ccc(/C=C3/C(=O)N(C)C(=S)N3C)cc2)c1	-70.6
Cc1[nH]c2ccc(C(C)C)cc2c1CC(=O)O	-76.0
Cc1ccc(C)c(C(=O)Cn2ncc(Cl)c(Cl)c2=O)c1	484.9*
O=[N+]([O-])c1ccc(S(=O)(=O)c2cccc(C(F)(F)F)c2)nc1	172.1*
CCn1c(CNc2ccc(C)cc2)nnc1SCC(N)=O	76.4*
COc1ccc(/C=N/Nc2nncn2N)cc1Br	-68.6
COc1cccc(CN2C[C@@H]3N[C@H](C2)C3c2ccc(-c3ccccc3F)cc2)c1 (some centres not stated)	108.2*
COc1cc(C2Nc3cccc4cccc(c34)N2)cc(OC)c1OC(C)=O	-45.0
CCc1ccc(-c2cn3nc(-c4ccccc4)cnc3n2)cc1	-44.6
CCNC(=S)N1C2CCC1CC(NC(=O)NC1CCCCC1)C2 (configuration not stated)	-48.2
SMILES	PGC1a Ac signal
CC1CCCCC1NC(=O)C1CCN(S(=O)(=O)N2CCOCC2)CC1 (configuration not stated)	-42.9
O=C(N/N=C/C(Br)=C/c1ccccc1)c1ccccc1F	57.5*
Cc1noc(C)c1S(=O)(=O)Nc1ccc2c(c1)C(=O)N([C@H](C)CO)C[C@H](C)[C@H](CN(C)C(=O)c1ccncc1)OCCCC[C@@H](C)O2	-41.1
Cn1ncc(N=Cc2ccccc2)c1C(N)=O	-47.9
CC(C)NC(=O)NCC[C@@H]1CC[C@H](NS(=O)(=O)c2ccc(-c3ccccc3)cc2)[C@@H](CO)O1	65.0*
O=C1Nc2cc(S(=O)(=O)N3CCCC3)ccc2N2CCCC12 (configuration not stated)	94.7*
CCCCC(C(=O)O)C(C)CC(=O)Nc1nncs1 (configuration not stated)	-44.9
CC(C)(C)c1ccc(O)c(O)c1	-47.2
O=S(=O)(c1ccc(N2CCC(c3ccc(Cl)cc3)=N2)cc1)N(CCO)CCO	-42.6
C[C@@H]1CN([C@@H](C)CO)C(=O)CCCn2cc(nn2)CO[C@H]1CN(C)S(=O)(=O)c1ccccc1	-47.3
O=C(N/N=C/C(Br)=C/c1ccccc1)c1cc(-c2ccco2)[nH]n1	142.7*
O=C(CSc1ccsc1[N+](=O)[O-])NCCc1ccc(Cl)cc1	68.4*
CCn1c2ccccc2c2cc(/C=N/NC(=O)c3ccccc3)ccc21	-43.1
Cc1ccc(NC(=O)c2ccc([N+](=O)[O-])o2)cc1C	90.2*
COc1cc(CN2C[C@@H]3N[C@H](C2)C3c2ccc(-c3ccccc3C)cc2)cc(OC)c1 (some centres not stated)	-104.6
